Measurements: ChEMBL document CHEMBL1124753, “Hydroxyethylamine analogues of the p17/p24 substrate cleavage site are tight-binding inhibitors of HIV protease” (J Med Chem, 1990)
*1 amine or outer side, *2 acyl side, *3 side chain or, on linkers, in order; H or OH if unused. Where a SMILES comes first, the peptide text is derived from it. [ ]: non-standard residue; d: D form. The star is where a group is joined. Phe(ψ(S)CH(OH)CH2N)Pro = O=C([C@@H]1CCCN1C[C@H](O)[C@H](Cc1ccccc1)N[*:1])[*:2]; Ahppa(3S,4S) = O=C(C[C@H](O)[C@H](Cc1ccccc1)N[*:1])[*:2]; X1 = CC(C)C[C@H](N[*:1])[C@@H](O)CN1CCC[C@H]1C(=O)[*:2]; X2 = O=C([C@@H]1CCCN1C[C@H](Cc1ccccc1)N[*:1])[*:2]; Sta = CC(C)C[C@H](N)[C@@H](O)CC(=O)O; Boc = CC(C)(C)OC(=O)*

These compounds were tested against T1, Human immunodeficiency virus type 1 protease (Human immunodeficiency virus 1, UniProt Q72874) (assay: Inhibitory activity against HIV Protease was measured at pH 6.4 and 37 degrees C).
Procedure, shortened: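 Recombinant HIV protease expressed in E. coli; substrate Ac-Thr-Ile-Met-Gln-Arg-NH2 varied 0.5–10 mM. Inhibitor added in DMSO (final 1–3%), preincubated with enzyme 10 min before substrate started the reaction. Initial rates by HPLC and fluorometric assays. Ki from fitting initial velocities to the competitive inhibition equation; each is the average of three or more independent determinations.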

Question: For `CC[C@H](C)[C@H](NC(=O)[C@@H]1CCCN1C[C@H](O)[C@H](CC(C)C)NC(=O)[C@H](CC(N)=O)NC(=O)[C@H](CC(C)C)NC(C)=O)C(=O)OC`, which Ki is on record?
Answer: > 10000 nM

Question: For `CC[C@H](C)[C@H](NC(=O)[C@@H]1CCCN1C[C@H](O)[C@H](CC(C)C)NC(=O)[C@H](CC(N)=O)NC(=O)[C@H](CC(C)C)NC(=O)[C@H](CO)NC(C)=O)C(=O)N[C@H](C(=O)OC)C(C)C` (Ac-SLN[X1]IV-OMe), which Ki is on record?
Answer: 118 nM

Question: For `CC[C@H](C)[C@H](NC(=O)[C@@H]1CCCN1C[C@H](O)[C@H](CC(C)C)NC(=O)[C@H](CC(N)=O)NC(=O)[C@H](CC(C)C)NC(=O)[C@H](CO)NC(C)=O)C(=O)OC` (Ac-SLN[X1]I-OMe), which Ki is on record?
Answer: 980 nM

Question: Which Ki does the source give for `CC[C@H](C)[C@H](NC(=O)C[C@H](O)[C@H](Cc1ccccc1)NC(=O)[C@H](CC(N)=O)NC(=O)[C@H](CC(C)C)NC(=O)[C@H](CO)NC(C)=O)C(=O)N[C@H](C(=O)OC)C(C)C` (Ac-SLN[Ahppa(3S,4S)]IV-OMe) here?
Answer: 8000 nM

These compounds were tested against T1, Human immunodeficiency virus type 1 protease (assay: Inhibition of HIV protease at pH 6.4, 37 degree C).

Question: Which Ki does the source give for `CC[C@@H](C)[C@H](NC(=O)[C@@H]1CCCN1C[C@@H](O)[C@H](Cc1ccccc1)NC(=O)[C@H](CC(N)=O)NC(=O)[C@H](CC(C)C)NC(C)=O)C(=O)N[C@H](C(=O)OC)C(C)C` here?
Answer: 21 nM

Question: `CC[C@H](C)[C@H](NC(=O)C[C@H](O)[C@H](CC(C)C)NC(=O)[C@H](CC(N)=O)NC(=O)[C@H](CC(C)C)NC(=O)[C@H](CO)NC(C)=O)C(=O)N[C@H](C(=O)OC)C(C)C` (Ac-SLN[Sta]IV-OMe) was tested. Which Ki did it give?
Answer: 1060 nM

Question: `CC[C@H](C)[C@H](NC(=O)[C@@H]1CCCN1C[C@H](O)[C@H](Cc1ccccc1)NC(=O)[C@H](CC(N)=O)NC(=O)[C@H](CC(C)C)NC(=O)[C@H](CO)NC(C)=O)C(=O)N[C@H](C(=O)OC)C(C)C` (Ac-SLN[Phe(ψ(S)CH(OH)CH2N)Pro]IV-OMe) was tested. Which Ki did it give?
Answer: 0.66 nM

Question: How did the Ki turn out when `COC(=O)[C@@H](NC(=O)[C@@H](NC(=O)CNC[C@H](O)[C@H](Cc1ccccc1)NC(=O)[C@H](C)NC(=O)[C@H](C)N)C(C)C)C(C)C` was run?
Answer: 18 nM

Question: `CC(=O)N[C@@H](CO)C(=O)N[C@@H](CCC(N)=O)C(=O)N[C@@H](CC(N)=O)C(=O)N[C@@H](Cc1ccccc1)CN1CCC[C@H]1C(=O)N[C@H](C(=O)N[C@H](C(N)=O)C(C)C)C(C)C` (Ac-SQN[X2]VV-NH2) was tested. Which Ki did it give?
Answer: 13000 nM

Question: How did the Ki turn out when `CC[C@H](C)[C@H](NC(=O)[C@@H]1CCCN1C[C@H](O)[C@H](Cc1ccccc1)NC(=O)[C@H](CC(N)=O)NC(=O)[C@H](CC(C)C)NC(=O)[C@H](CO)NC(C)=O)C(=O)OC` (Ac-SLN[Phe(ψ(S)CH(OH)CH2N)Pro]I-OMe) was run?
Answer: 420 nM

Question: How did the Ki turn out when `CC[C@H](C)[C@H](NC(=O)C[C@H](O)[C@H](Cc1ccccc1)NC(=O)[C@H](CC(N)=O)NC(=O)[C@H](CC(C)C)NC(=O)[C@H](CO)NC(=O)OC(C)(C)C)C(=O)N[C@H](C(=O)OC)C(C)C` (Boc-SLN[Ahppa(3S,4S)]IV-OMe) was run?
Answer: 2640 nM

Question: `COC(=O)[C@@H](NC(=O)[C@@H](NC(=O)C[C@H](O)[C@H](Cc1ccccc1)NC(=O)[C@H](CC(N)=O)NC(=O)[C@H](CCC(N)=O)NC(=O)[C@H](CO)NC(C)=O)C(C)C)C(C)C` (Ac-SQN[Ahppa(3S,4S)]VV-OMe) was tested. Which Ki did it give?
Answer: 39000 nM

Question: How did the Ki turn out when `CC[C@H](C)[C@H](NC(=O)[C@@H]1CCCN1C[C@H](O)[C@H](CC(C)C)NC(=O)[C@H](CC(N)=O)NC(=O)[C@H](CC(C)C)NC(C)=O)C(=O)N[C@H](C(=O)OC)C(C)C` (Ac-LN[X1]IV-OMe) was run?
Answer: 21 nM

Question: For `CC[C@H](C)[C@H](NC(=O)[C@H](Cc1ccccc1)NC[C@H](O)[C@H](Cc1ccccc1)NC(=O)OC(C)(C)C)C(=O)N[C@@H](Cc1ccccc1)C(=O)OC`, which Ki is on record?
Answer: 0.6 nM
